The source made the active and inactive calls. The rule behind the calls is not given here.

As a reminder, the ΔTm is the shift of the melting midpoint relative to a reference. What is called Kd is the concentration at which binding is half-saturated. In general, IC50 refers to the concentration needed to halve the response being measured.

The species entered for data set [1] is Homo sapiens. The data set can be described thus: Stabilization of human KRAS utr-z G-quadruplex RNA assessed as change in melting temperature at 1 to 4 ligand to RNA ratio after 1 hr by UV-visible spectrophotometer. In short, it runs like this:
(§1)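 UV-melting curves of the G4 RNA were recorded at 260 and 296 nm in a 0.5 cm cuvette, in 50 mM Tris-HCl pH 7.4, 100 mM KCl. Ligand was tested at ligand/G4 ratio r = 1, 2 and 4. ΔTM is the TM increase over RNA alone.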

Data set [2] can be described thus: Binding affinity to WC RNA hairpin (unknown origin) by fluorescence titration method.
The species entered for data set [3] is Homo sapiens. Kind of data set: Stabilization of human KRAS 5'-UTR G-quadruplex RNA transfected in human PANC1 cells assessed as inhibition of translation at 0.3 to 1.6 uM preincubated for 6 hrs followed by transfection measured after 48 hrs by dual-glo luciferase reporter gene assay. Type of data set: cell-based. In short, it runs like this:
(§2)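 Panc-1 cells (20 × 10^3) were treated the next day for 6 h. They were then transfected with jet-PEI using 10 ng Renilla reporter under the KRAS promoter including the 5′-UTR, plus 200 ng Firefly plasmid under a G4-mutated HRAS promoter. Dual-Glo luminescence was read 48 h later. Renilla/Firefly is given as T/C × 100 against untreated cells.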

Data set [4] can be described thus: Binding affinity to human KRAS promoter G-quadruplex DNA by fluorescence titration method.
Data set [5] in a line: Drug uptake in human PANC1 cells at 3 uM after 4 hrs by flow cytometric method. Type of data set: ADME, cell-based. The settings on record: panc-1, 4 h. In short, it runs like this:
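Panc-1 cells were seeded at 5 × 10^4/well and exposed the next day to 3 μM compound for 4 h. Cells were trypsinized, resuspended in PBS and analysed at once by flow cytometry (488 nm excitation, FL3 680 nm, log scale), at least 10^4 cells per sample, gated on FSC/SSC.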
In general terms: In flow cytometry, cells or beads pass a laser one at a time.

The next data set relates to Cytomegalovirus. The data set can be described thus: Stabilization of CMV promoter lacking KRAS 5'-UTR G-quadruplex RNA transfected in human PANC1 cells assessed as inhibition of translation at 0.15 to 0.6 uM preincubated for 6 hrs followed by transfection measured after 48 hrs by dual-glo luciferase reporter gene assay. Type of data set: cell-based. In short, it runs like this:
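Renilla reporter pRL-CMV lacks the KRAS 5′-UTR. Panc-1 cells were pretreated 6 h, then cotransfected (10 ng) with 200 ng Firefly plasmid under a G4-mutated HRAS promoter. Dual-Glo was read after 48 h, expressed as Renilla/Firefly T/C × 100 versus untreated cells.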
A general note: A reporter such as luciferase makes a cellular process visible.

The nature of data set [6]: Binding affinity to human KRAS utr-4 G-quadruplex RNA by fluorescence titration method.
Data set [7] relates to PANC-1. The data set can be described thus: Induction of apoptosis in human PANC1 cells assessed as activation of caspase-3/7 at 0.8 to 1.6 uM. Type of data set: functional, cell-based. In short, it runs like this: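 Caspase-3/7 activity in treated Panc-1 cells was read with a homogeneous fluorogenic caspase-3/7 kit per the manufacturer.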
Data set [8] can be described thus: Selectivity ratio of Kd for WC RNA hairpin (unknown origin) to Kd for human KRAS utr-1 G-quadruplex RNA.
For data set [9], the species on record is Homo sapiens. The data set can be described thus: Stabilization of human KRAS utr-1 G-quadruplex RNA assessed as change in melting temperature at 1 to 4 ligand to RNA ratio after 1 hr by UV-visible spectrophotometer. In short, it runs like this:
as §1

Data set [10] concerns PANC-1. Kind of data set: Inhibition of colony formation in human PANC1 cells at 0.25 to 0.5 uM after 18 days by methylene blue assay relative to control. The data set is classed as functional. The procedure, abridged:
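Panc-1 cells were plated in 60 mm dishes with compound. After 18 days they were fixed and stained 10 min with 2.5% methylene blue in 50% ethanol. Colonies of more than 50 cells were counted.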

For data set [11], the species on record is Homo sapiens. The data set can be described thus: Stabilization of human KRAS 5'-UTR G-quadruplex RNA at 3'-end of CMV promoter transfected in human PANC1 cells assessed as inhibition of translation preincubated for 6 hrs followed by transfection measured after 48 hrs by dual-glo luciferase reporter gene assay. The data set is classed as cell-based. The procedure, abridged: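 Renilla reporter pRL-CMV-UTR carries the 192-nt KRAS 5′-UTR inserted downstream of the CMV promoter. Panc-1 cells were pretreated 6 h (0–1.6 μM), then cotransfected (10 ng) with 200 ng Firefly plasmid under a G4-mutated HRAS promoter. Dual-Glo was read after 48 h, expressed as Renilla/Firefly T/C × 100.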

Data set [12] in a line: Selectivity ratio of Kd for WC RNA hairpin (unknown origin) to Kd for human KRAS utr-4 G-quadruplex RNA.
The species named for data set [13] is Homo sapiens. Kind of data set: Stabilization of human KRAS 5'-UTR G-quadruplex RNA in human PANC1 cells assessed as inhibition of translation by measuring levels of KRAS protein at 1.6 uM after 48 hrs by Western blot method relative to control. The data set is classed as cell-based. On the set-up: scale not given: the % may be the effect or the level left. In short, it runs like this:
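Panc-1 lysates (15 μg protein) were run on 12% SDS-PAGE and transferred to nitrocellulose. Membranes were blocked with 5% BSA in PBS-0.05% Tween and probed overnight at 4 °C with rabbit polyclonal anti-KRAS (1:250) and mouse anti-actin. HRP-conjugated secondaries were applied for 1 h, with chemiluminescent detection.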

For data set [14], the species on record is Homo sapiens. Kind of data set: Stabilization of human KRAS 5'-UTR G-quadruplex RNA transfected in human PANC1 cells assessed as inhibition of translation at 0.07 to 0.33 uM preincubated for 6 hrs followed by transfection measured after 48 hrs by dual-glo luciferase reporter gene assay. The data set is classed as cell-based. In short, it runs like this: as §2

Data set [15] relates to PANC-1. Kind of data set: Downregulation of KRAS mRNA expression in human PANC1 cells at 1.6 uM after 6 to 24 hrs by qRT-PCR method relative to control. The data set is classed as functional. The procedure, abridged:
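Panc-1 cells were seeded at 18 × 10^3/well and treated the next day. Total RNA was extracted 6 and 24 h later. cDNA was made with oligo-dT plus random hexamers and M-MLV reverse transcriptase (1 h, 37 °C). Multiplex probe qPCR measured KRAS against HPRT and β2-microglobulin (50 cycles: 10 s 95 °C, 60 s 58 °C).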

A short description of data set [16]: Binding affinity to human KRAS utr-1 G-quadruplex RNA by fluorescence titration method. In short, it runs like this: (§3)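 KD was obtained from fluorescence titrations of ligand with G4 RNA in 50 mM Tris-HCl, pH 7.4, 100 mM KCl.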
Data set [17] is described as follows: Drug uptake in cytoplasm of human PANC1 at 3 uM after 4 hrs by Syto-14 fluorescent dye-based confocal microscopic method. The data set is classed as ADME.
The nature of data set [18]: Selectivity ratio of Kd for WC RNA hairpin (unknown origin) to Kd for human KRAS utr-z G-quadruplex RNA.
In data set [19] the test system is PANC-1. The data set can be described thus: Induction of apoptosis in human PANC1 cells at 1.6 uM after 72 hrs by annexin V/propidium iodide staining-based flow cytometric method (reference value: 1.2%). The data set is classed as functional. In short, it runs like this:
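Panc-1 cells were exposed to 1.6 μM compound for 72 h, stained with FITC-annexin V and propidium iodide, and apoptotic cells counted by flow cytometry.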

For data set [20], the system named is PANC-1. Kind of data set: Inhibition of metabolic activity in human PANC1 cells after 72 hrs by resazurin assay. Type of data set: functional, cell-based. To be noted: PANC-1, 72 h. The procedure, abridged: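 Panc-1 cells were seeded at 10 × 10^3/well, treated after 1 day, incubated 72 h, then assayed with resazurin for metabolic activity. IC50 was reported.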
Background: The colour change of resazurin is a common sign of viable cells or microbes.

Data set [21] is described as follows: Binding affinity to human KRAS utr-z G-quadruplex RNA by fluorescence titration method. The procedure, abridged:
as §3

Data set [22] is filed under the species Homo sapiens. Kind of data set: Stabilization of human KRAS utr-c G-quadruplex RNA assessed as change in melting temperature at 1 to 4 ligand to RNA ratio after 1 hr by UV-visible spectrophotometer. In short, it runs like this:
as §1

Data set [23] is filed under the species Homo sapiens. Kind of data set: Stabilization of human KRAS utr-1 G-quadruplex RNA assessed as change in melting temperature at 4 ligand to RNA ratio after 1 hr in presence of 5 or 10 fold excess 21 mer RNA duplex by UV-visible spectrophotometer. In short, it runs like this:
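The utr-1 G4 RNA was UV-melted with ligand at ligand/G4 ratio r = 4, with a 5- or 10-fold excess of 21-mer RNA duplex added to test quadruplex-over-duplex competition.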

For the compound `NCCNc1c2c(c(NCCN)c3occc13)C(=O)c1ccccc1C2=O`, the ΔTm in the data set filed under Homo sapiens [1], in the data set filed under Homo sapiens [9] and in the data set listed under Homo sapiens [22] was under 32 °C throughout. In addition, the Kd in data set [2] is 514 nM; in data set [4], 626 nM; in [6], 96 nM; in data set [16], 75 nM; in [21], 251 nM. The inhibition entry in the data set listed under Homo sapiens [3], in the data set filed under Homo sapiens [11] and in the data set listed under Homo sapiens [14] was “Dose-dependent effect” throughout. Besides, the Drug uptake result in data set [5] and in data set [17] was “Active” throughout. In addition, in the data set on Cytomegalovirus, the inhibition result was “inactive”. Also, the result with PANC-1 [7] and in the data set filed under Homo sapiens [23] was Active. For the same compound, the Selectivity ratio in data set [8], in [12] and in data set [18] was 2 to 6 in each case. For the same compound, in the data set with PANC-1 [10], the “inhibition (INH)” value is 80%. Further, the values for the Activity in the data set listed under Homo sapiens [13], in the data set on PANC-1 [15] and in the data set on PANC-1 [19] were under 10%, 50% and 32.5%, respectively. In the data set on PANC-1 [20], this compound came in with an IC50 of 260 nM.

As to `NCCNc1c2c(c(NCCN)c3sccc13)C(=O)c1ccccc1C2=O`, the shift in melting temperature (ΔTm) in the data set filed under Homo sapiens [1], in the data set listed under Homo sapiens [9] and in the data set filed under Homo sapiens [22] was under 20 °C throughout. The Kd in data set [2] amounted to 482 nM; in data set [4] it was 278 nM; in data set [6] it was 83 nM; in [16] it was 91 nM; in data set [21], 294 nM. Also, the inhibition result in the data set filed under Homo sapiens [3] is “Dose-dependent effect”. Further, in data set [5], the Drug uptake entry is recorded as “Active”. Moreover, in the data set with PANC-1 [7], the outcome was Active. Besides, the Selectivity ratio in data set [8], in data set [12] and in data set [18] was 2 to 6 throughout. In addition, the Activity in the data set filed under Homo sapiens [13] was under 10%; in the data set with PANC-1 [19], 20.6%. Moreover, in the data set on PANC-1 [15], the result was inactive. For the same compound, 900 nM corresponded to half-maximal inhibition in the data set on PANC-1 [20] (IC50).

As to `N=C(N)NCCNc1c2c(c(NCCNC(=N)N)c3occc13)C(=O)c1ccccc1C2=O`, the outcome in the data set with PANC-1 [7] and with PANC-1 [15] was inactive. Further, the Drug uptake result in [17] is “Active”.

Take `N=C(N)NCCNc1c2c(c(NCCNC(=N)N)c3sccc13)C(=O)c1ccccc1C2=O`: the result in the data set on PANC-1 [7] and with PANC-1 [15] was inactive.

These data come from ChEMBL document CHEMBL4052820, “RNA G-Quadruplexes in Kirsten Ras (KRAS) Oncogene as Targets for Small Molecules Inhibiting Translation” (J Med Chem, 2017).
